Most compounds without a hit are left out; they make up all but 2.9% or so of the library.
ZTA DNA inh: blocks Epstein-Barr virus ZTA, an EBNA-1 counter-screen | AID 2234 | ZTA-DNA binding, fluorescence polarization | inhibition, % at 11 µM | P03206 | 320,000 compounds, 0.15% hits; in the data active = inhibition above about 33%
Apaf1 inhib: inhibitors of human Apaf-1 apoptosome. O14727. reconstituted apoptosome caspase-3 activity, DEVD-Rh110 fluorescence. inhibition, % at 20 µM. 330,000 compounds, 0.71% hits. AID 489030; active = inhibition of at least 40% at 20 µM;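 also: plate controls were DMSO wells for no effect and DEVD-CHO caspase inhibitor wells for full effect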
Target sequence (O14727 whole entry, looked up): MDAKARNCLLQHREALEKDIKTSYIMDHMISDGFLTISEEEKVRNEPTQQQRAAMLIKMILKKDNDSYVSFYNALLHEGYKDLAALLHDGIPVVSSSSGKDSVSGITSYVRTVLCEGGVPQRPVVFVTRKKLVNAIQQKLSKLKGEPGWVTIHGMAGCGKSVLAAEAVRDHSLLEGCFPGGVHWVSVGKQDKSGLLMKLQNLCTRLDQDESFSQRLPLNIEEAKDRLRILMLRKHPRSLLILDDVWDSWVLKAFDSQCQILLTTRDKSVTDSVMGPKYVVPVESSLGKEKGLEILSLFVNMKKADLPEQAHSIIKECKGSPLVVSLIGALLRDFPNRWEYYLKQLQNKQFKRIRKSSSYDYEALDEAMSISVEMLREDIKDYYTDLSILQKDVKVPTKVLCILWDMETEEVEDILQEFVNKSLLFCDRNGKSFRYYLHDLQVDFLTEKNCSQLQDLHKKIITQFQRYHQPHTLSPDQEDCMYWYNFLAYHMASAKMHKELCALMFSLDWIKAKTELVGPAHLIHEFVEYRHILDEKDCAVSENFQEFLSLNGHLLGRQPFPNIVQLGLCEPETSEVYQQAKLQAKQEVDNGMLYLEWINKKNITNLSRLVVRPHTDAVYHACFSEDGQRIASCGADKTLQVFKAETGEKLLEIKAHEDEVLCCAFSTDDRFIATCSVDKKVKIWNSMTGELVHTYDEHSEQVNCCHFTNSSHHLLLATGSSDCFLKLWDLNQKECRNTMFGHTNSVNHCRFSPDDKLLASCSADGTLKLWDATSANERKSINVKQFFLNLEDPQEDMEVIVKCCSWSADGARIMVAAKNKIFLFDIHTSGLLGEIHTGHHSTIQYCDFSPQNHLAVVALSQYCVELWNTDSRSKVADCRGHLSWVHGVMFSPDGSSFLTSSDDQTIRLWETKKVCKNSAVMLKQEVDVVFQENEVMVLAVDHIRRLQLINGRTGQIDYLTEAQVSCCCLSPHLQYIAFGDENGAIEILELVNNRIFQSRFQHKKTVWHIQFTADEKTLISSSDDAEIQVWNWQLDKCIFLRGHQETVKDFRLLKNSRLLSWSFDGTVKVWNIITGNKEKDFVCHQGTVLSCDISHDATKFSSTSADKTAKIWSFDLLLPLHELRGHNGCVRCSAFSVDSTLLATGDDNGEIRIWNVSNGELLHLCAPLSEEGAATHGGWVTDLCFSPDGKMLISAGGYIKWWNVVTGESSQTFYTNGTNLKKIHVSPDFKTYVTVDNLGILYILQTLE
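System: Apoptosome proteins | Medium: Hepes pH 7.5 with detergent and BSA | Also added: Cytochrome c trigger plus (Z-DEVD)2-Rh110 caspase-3 substrate | Incubation: 30 min compound preincubation, 50 min activation, room temperature | Detection: Rhodamine 110 fluorescence at Ex 480/Em 540 nm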
PfG6PD inh: PfG6PD (Plasmodium falciparum) enzyme inhibition; PfGluPho enzyme, NADPH resazurin-diaphorase fluorescence; inhibition, % at 20 µM; 350,000 compounds, 0.78% hits;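 active = inhibition reaching at least a set limit at 20 µM in the primary screen, cut at about 59% in these data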;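 also: 0% = DMSO wells with substrate and 100% = DMSO wells lacking glucose-6-phosphate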
UBC13 polyUb: human UBC13 polyubiquitination inhibition; AID 485273; P61088; inhibition, % at 20 µM; 330,000 compounds, 0.47% hits; UBC13 polyubiquitin chain formation, TR-FRET; in the data active = inhibition above about 45%, passing the limit was not always enough
PfM18AAP inh-1: blocks P. falciparum M18 aspartyl aminopeptidase. recombinant PfM18AAP, H-Glu-NHMec fluorogenic cleavage. inhibition, % at 7.35 µM. 290,000 compounds, 1.2% hits;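 active = inhibition above the campaign mean inhibition over all tested compounds plus 3 SD, cut at about 28% in these data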;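 also: 0% = plate median of test compound wells and 100% = 2 mM ZnCl2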
EBNA-1 inhibitor: blocks EBNA-1 binding to DNA; EBNA-1 DNA binding, fluorescence polarization; inhibition, % at 14.8 µM; 300,000 compounds, 0.34% hits; in the data active = inhibition above about 28%
PfM18AAP inh-2: confirmation of Plasmodium falciparum M18 aspartyl aminopeptidase inhibitors | shares compounds with PfM18AAP inh-1 | recombinant PfM18AAP, H-Glu-NHMec fluorogenic cleavage | inhibition, % at 7.35 µM | 2,400 compounds, 28% hits | AID 2170;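 active = mean inhibition over replicate wells above the hit cutoff set for the earlier primary screen, cut at about 29% in these data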;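 also: 0% = median of test compound wells and 100% = 2 mM ZnCl2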
CTSL1 counter: Cathepsin L (human) inhibition, confirmation. shares compounds with PfM18AAP inh-1. purified cathepsin L1, Z-Leu-Arg-MCA fluorescence. inhibition, % at 5.96 µM. 2,400 tested, under 10 active. AID 2178;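 active = average inhibition across replicates above the hit cutoff set in the earlier primary screen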;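 also: 0% = median of test compound wells and 100% = Z-Phe-Ala-diazomethylketone 1 µM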
Zta DNA confirm: EBV ZTA DNA binding inhibition, confirmation. shares compounds with ZTA DNA inh. Zta-ZRE DNA binding, fluorescence polarization. inhibition, % at 11.1 µM. 320 compounds, 30% hits;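 active = mean inhibition across triplicate runs above the hit threshold derived for the original primary screen, cut at about 33% in these data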;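 also: 0% = Zta with DMSO and 100% = wells lacking Zta protein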
EBNA1 counter: blocks EBNA-1 DNA binding in ZTA counter-screen | inhibition, % at 14.8 µM | 320 tested, under 10 active | AID 2362 | shares compounds with ZTA DNA inh | fluorescence polarization; call rule not given here
Casp3 counter: counter-screen for UBC13 inhibitors: human caspase-3 inhibition | shares compounds with UBC13 polyUb | Recombinant caspase-3, Caspase-Glo 3/7 luminescence, 60 min | inhibition, % at 20 µM | 1,400 compounds, 4% hits | AID 488856;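 active = mean inhibition across replicates above about 26%, limit read from the data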;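 also: plate controls were DMSO with caspase-3 for no effect and DMSO wells lacking enzyme for full effect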
UBC13 conf: human UBC13 polyubiquitin inhibition, confirmed. UBC13 polyubiquitination, TR-FRET, biochemical. shares compounds with UBC13 polyUb. AID 488859. 1,400 compounds, 68% hits. inhibition, % at 10 µM; in the data active = inhibition above about 45%
PfGluPho conf: PfG6PD inhibition, single-dose confirmed; 2,400 compounds, 34% hits; recombinant PfGluPho, NADPH-diaphorase-resazurin fluorescence; shares compounds with PfG6PD inh; inhibition, % at 20 µM;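 active = inhibition of at least 50% at 20 µM in any single replicate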;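 also: 0% = DMSO with substrate and 100% = DMSO lacking glucose-6-phosphate substrate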
Diaph ctr 10uM: diaphorase inhibition or oxidation at 10 uM NADPH. shares compounds with PfG6PD inh. diaphorase-coupled resazurin reduction, fluorescence, NADPH 10 uM. inhibition, % at 20 µM. 820 compounds, 39% hits. AID 504862;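 active = average inhibition reaching 50% or more with the compound at 20 µM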;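 also: resorufin red fluorescence formed as diaphorase reduces resazurin using NADPH; 0% = DMSO with enzyme and 100% = DMSO without enzyme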
Diaph ctr 30uM: inhibits diaphorase or oxidizes, flagging false PfG6PD hits | shares compounds with PfG6PD inh | inhibition, % at 20 µM | 820 compounds, 29% hits | Diaphorase/resazurin coupled assay, resorufin fluorescence, 30 uM NADPH;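 active = inhibition averaging 50% or more, tested at 20 µM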;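 also: 0% = DMSO with enzyme and 100% = DMSO wells lacking diaphorase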
Numbers without * were called inactive.

For CCN(CC)c1ccc(N=Cc2c(O)n(-c3ccccc3)c(=O)[nH]c2=O)cc1 the results were ZTA DNA inh 37.9*, Apaf1 inhib -9.6, PfG6PD inh 22.2, UBC13 polyUb -22.3, PfM18AAP inh-1 17.7, EBNA-1 inhibitor 10.4, Zta DNA confirm 1.2 and EBNA1 counter -4.2.
`CCC(=NCCCn1ccnc1)c1c(O)n(Cc2ccccc2)c(=O)[nH]c1=O` gave ZTA DNA inh -15.8, Apaf1 inhib 3.2, PfG6PD inh 0.7, UBC13 polyUb 1.3, PfM18AAP inh-1 5.6 and EBNA-1 inhibitor -1.8.
Screening COC(=O)c1ccc(NC(=O)NC(=O)Oc2ccccc2)cc1 returned ZTA DNA inh 1.9, Apaf1 inhib -18.9, PfG6PD inh 0.0 and UBC13 polyUb -10.5.
`CCOc1ccccc1-n1c(O)c(C=Nc2ccc(N(CC)CC)cc2)c(=O)[nH]c1=O` gave ZTA DNA inh 36.9*, Apaf1 inhib 25.1, PfG6PD inh 10.9, UBC13 polyUb -29.9, PfM18AAP inh-1 20.0, EBNA-1 inhibitor 0.5, Zta DNA confirm 5.4 and EBNA1 counter -0.2.
Screening O=c1c2ccccc2nc(CSc2ncnc3nc[nH]c23)n1-c1ccc(Cl)c(Cl)c1 returned ZTA DNA inh -10.8, Apaf1 inhib 21.2, PfG6PD inh 6.5, UBC13 polyUb -7.5, PfM18AAP inh-1 -0.8 and EBNA-1 inhibitor -1.9.
`CN1CC2=CC(O)CC3Oc4c(O)ccc(c4[C@]23C)C1` (some centres not stated) gave ZTA DNA inh -9.3, Apaf1 inhib -5.9, PfG6PD inh -1.6, UBC13 polyUb -2.4 and EBNA-1 inhibitor -11.5.
`CCN(CC)c1ccc(N=Cc2c(O)n(-c3ccccc3C)c(=O)[nH]c2=O)cc1` gave ZTA DNA inh 32.5, Apaf1 inhib 17.0, PfG6PD inh 7.6, UBC13 polyUb -24.1, PfM18AAP inh-1 22.5 and EBNA-1 inhibitor -7.1.
`O=P1(NCCCl)OCCCN1CCCl` (configuration not stated) gave ZTA DNA inh -9.8, Apaf1 inhib -6.3, PfG6PD inh -5.1, UBC13 polyUb 45.8*, EBNA-1 inhibitor 1.0, Casp3 counter 3.7 and UBC13 conf 2.8.
For CCCCOP(=O)(OCCCC)/C(C#N)=C(/C)O the results were ZTA DNA inh active, Apaf1 inhib 1.0, PfG6PD inh -16.8, UBC13 polyUb -5.2, PfM18AAP inh-1 -4.3, EBNA-1 inhibitor -5.8, Zta DNA confirm 0.5 and EBNA1 counter -7.6.
Screening CN1C[C@H](CO)C=C2c3cccc4[nH]cc(c34)C[C@H]21 returned ZTA DNA inh -4.8, Apaf1 inhib 29.7, PfG6PD inh 52.8, UBC13 polyUb -77.4, PfM18AAP inh-1 18.1 and EBNA-1 inhibitor -12.3.
Screening O=C(OCC(=O)c1ccc([N+](=O)[O-])cc1)/C(=C\c1ccc(Cl)cc1)NC(=O)c1ccccc1 returned ZTA DNA inh -3.7, Apaf1 inhib 16.8, PfG6PD inh 44.4, UBC13 polyUb -12.6, PfM18AAP inh-1 40.1*, EBNA-1 inhibitor -3.7, PfM18AAP inh-2 3.8, CTSL1 counter 12.3, PfGluPho conf 69.0*, Diaph ctr 10uM -2.6 and Diaph ctr 30uM -12.0.
`COc1cc2[nH]c(=O)n(-c3cccc(Cl)c3)c(=O)c2cc1OC` gave ZTA DNA inh -9.4, Apaf1 inhib -38.5, PfG6PD inh -5.9, UBC13 polyUb 4.7, PfM18AAP inh-1 7.8 and EBNA-1 inhibitor 2.4.
CCN(CC)CCCNC(=O)c1c(O)c2ccccc2n(Cc2ccccc2)c1=O was read as ZTA DNA inh 14.9, Apaf1 inhib 14.7, PfG6PD inh 39.8, UBC13 polyUb 52.8*, PfM18AAP inh-1 2.2, EBNA-1 inhibitor -2.3, Casp3 counter 2.1 and UBC13 conf 73.5*.
`CCOc1cc(/C=C2/C(=O)NC(=O)N(c3ccc(CC)cc3)C2=O)ccc1OC(=O)c1cccs1` gave ZTA DNA inh 1.6, Apaf1 inhib -3.3, PfG6PD inh 3.2, UBC13 polyUb 0.9, PfM18AAP inh-1 -0.2 and EBNA-1 inhibitor 9.1.
Screening C=CCN1CCc2cccc3c2[C@H]1Cc1ccc(O)c(O)c1-3 returned ZTA DNA inh -5.0, Apaf1 inhib 19.9, PfG6PD inh 80.6*, UBC13 polyUb -6.1, PfM18AAP inh-1 62.0*, EBNA-1 inhibitor -8.1, PfM18AAP inh-2 56.4*, CTSL1 counter -5.3, PfGluPho conf 84.0*, Diaph ctr 10uM 22.8 and Diaph ctr 30uM 13.8.
`CC1=C[C@@H]2c3cccc4[nH]cc(c34)C[C@H]2N(C)C1` gave ZTA DNA inh -2.0, Apaf1 inhib 28.4, PfG6PD inh 59.5*, UBC13 polyUb 25.0, PfM18AAP inh-1 48.5*, EBNA-1 inhibitor 2.8, PfM18AAP inh-2 -11.9, CTSL1 counter -1.4 and PfGluPho conf -33.8.
For O=c1[nH]c(=S)[nH]c(O)c1/C=C1/C=c2ccccc2=N1 the results were ZTA DNA inh 2.7, PfG6PD inh 21.9, PfM18AAP inh-1 43.5*, EBNA-1 inhibitor 5.0, PfM18AAP inh-2 59.4* and CTSL1 counter -2.8.
O=c1[nH]c2ccccc2c(=O)n1-c1ccc(Cl)cc1Cl was read as ZTA DNA inh 34.9*, Apaf1 inhib -22.8, PfG6PD inh -4.4, UBC13 polyUb 15.4, PfM18AAP inh-1 4.4, EBNA-1 inhibitor 2.9, Zta DNA confirm 6.1 and EBNA1 counter -2.0.
